In brackets after ≈: the same amount, converted by molar mass. Peptide text beside a SMILES is read from it.
What was measured:
Enterobacter cloacae [1] = assay: Compound tested for the antimicrobial activity against Enterobacter cloacae ROS; format: functional, enterobacter cloacaeros
Procedure, shortened: (§1)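 MIC by microbroth dilution in Tryptic Soy Broth; inoculum 5×10^5 CFU/mL; plates incubated 18-20 h at 37 °C; assay pH approximately 7.4.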

Staphylococcus aureus [2] = assay: Compound tested for the activity against Staphylococcus aureus strain 9; format: functional
Procedure, shortened: (§2)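 Microbroth dilution in Tryptic Soy Broth; inoculum 5×10^5 CFU/mL; plates incubated at 37 °C for 18-20 h; value reported as minimal inhibitory concentration (µg/mL).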

[3] = Hemolytic activity towards human erythrocytes is evaluated for magainin 2 at peptide concentration of 50 µg/mL; format: functional
Procedure, shortened: (§3)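 Washed human erythrocytes from healthy volunteers (3 mL packed cells, PBS pH 7.4 washes, diluted to 20 mL) exposed to peptide in PBS at 25-200 µg/mL, 30 min at 37 °C; supernatant absorbance at 576 nm after centrifugation; 0.1% Triton X-100 taken as 100% hemolysis; duplicates.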

Pseudomonas aeruginosa [4] = assay: Compound tested for the antimicrobial activity against Pseudomonas aeruginosa strain 8; format: functional; procedure, shortened: as §2
Pseudomonas aeruginosa [5] = assay: Compound tested for the antimicrobial activity against Pseudomonas aeruginosa strain 1; format: functional; procedure, shortened: as §2
Staphylococcus aureus [6] = assay: Compound tested for the activity against Staphylococcus aureus strain 10; format: functional; procedure, shortened: as §2
Staphylococcus aureus [7] = assay: Compound tested for the activity against Staphylococcus aureus strain 11; format: functional; procedure, shortened: as §2
Pseudomonas aeruginosa [8] = assay: Compound tested for the antimicrobial activity against Pseudomonas aeruginosa strain ATCC 25916; format: functional; procedure, shortened: as §2
Pseudomonas aeruginosa [9] = assay: Compound tested for the antimicrobial activity against Pseudomonas aeruginosa strain 2; format: functional; procedure, shortened: as §2
Staphylococcus aureus [10] = assay: Compound tested for the activity against Staphylococcus aureus strain 7; format: functional; procedure, shortened: as §2
Escherichia coli = assay: Compound tested for in vitro susceptibility against ATCC strain 25922 of Escherichia coli; format: functional; conditions: ATCC25922; procedure, shortened: as §2
Enterobacter cloacae [11] = assay: Compound tested for the antimicrobial activity against Enterobacter cloacae; format: functional; procedure, shortened: as §2
Shigella flexneri = assay: Compound tested for the antimicrobial activity against Shigella flexneri; format: functional; procedure, shortened: as §1
[12] = Hemolytic activity towards human erythrocytes is evaluated for magainin 2 at peptide concentration of 100 µg/mL; format: functional; procedure, shortened: as §3
Pseudomonas aeruginosa [13] = assay: Compound tested for the antimicrobial activity against Pseudomonas aeruginosa strain 11; format: functional; procedure, shortened: as §2
[14] = Hemolytic activity towards human erythrocytes is evaluated for magainin 2 at peptide concentration of 200 µg/mL; format: functional; procedure, shortened: as §3
[15] = Hemolytic activity towards human erythrocytes is evaluated for magainin 2 at peptide concentration of 25 ug/mL; format: functional; procedure, shortened: as §3
Pseudomonas aeruginosa [16] = assay: Compound tested for the antimicrobial activity against Pseudomonas aeruginosa strain 10; format: functional; procedure, shortened: as §2
Staphylococcus aureus [17] = assay: Compound tested for the activity against Staphylococcus aureus strain 2; format: functional; procedure, shortened: as §2
Staphylococcus aureus [18] = assay: Compound tested for the activity against Staphylococcus aureus strain 6; format: functional; procedure, shortened: as §2
Pseudomonas aeruginosa [19] = assay: Compound tested for the antimicrobial activity against Pseudomonas aeruginosa strain 9; format: functional; procedure, shortened: as §2
Proteus mirabilis = assay: Compound tested for the antimicrobial activity against Proteus mirabilis; format: functional; procedure, shortened: as §2
Pseudomonas aeruginosa [20] = assay: Compound tested for the antimicrobial activity against Pseudomonas aeruginosa strain 5; format: functional; procedure, shortened: as §2
Pseudomonas aeruginosa [21] = assay: Compound tested for the antimicrobial activity against Pseudomonas aeruginosa strain 6; format: functional; procedure, shortened: as §2
Pseudomonas aeruginosa [22] = assay: Compound tested for the antimicrobial activity against Pseudomonas aeruginosa strain 4; format: functional; procedure, shortened: as §2
Pseudomonas aeruginosa [23] = assay: Compound tested for in vitro susceptibility against ATCC strain 27853 of Pseudomonas aeruginosa; format: functional; conditions: ATCC 27853; procedure, shortened: as §2
[24] = tested on: Salmonella enterica subsp. enterica serovar Anatum; assay: Compound tested for the antimicrobial activity against S. a natum; format: functional, salmoneila anatum; procedure, shortened: as §2
Staphylococcus aureus [25] = assay: Compound tested for in vitro susceptibility against ATCC strain 29213 of Staphylococcus aureus; format: functional; procedure, shortened: as §2
Klebsiella pneumoniae = assay: Compound tested for the antimicrobial activity against Klebsiella pneumoniae; format: functional; procedure, shortened: as §1
Staphylococcus aureus [26] = assay: Compound tested for the activity against Staphylococcus aureus strain ATCC 28953; format: functional; procedure, shortened: as §2
Staphylococcus aureus [27] = assay: Compound tested for the activity against Staphylococcus aureus strain 1; format: functional; procedure, shortened: as §2
Pseudomonas aeruginosa [28] = assay: Compound tested for the antimicrobial activity against Pseudomonas aeruginosa strain 7; format: functional; procedure, shortened: as §2
Pseudomonas aeruginosa [29] = assay: Compound tested for the antimicrobial activity against Pseudomonas aeruginosa strain 3; format: functional; procedure, shortened: as §2
Staphylococcus aureus [30] = assay: Compound tested for the activity against Staphylococcus aureus strain 3; format: functional; procedure, shortened: as §2
Staphylococcus aureus [31] = assay: Compound tested for the activity against Staphylococcus aureus strain 4; format: functional; procedure, shortened: as §2
Staphylococcus aureus [32] = assay: Compound tested for the activity against Staphylococcus aureus strain 5; format: functional; procedure, shortened: as §2
[33] = tested on: Acinetobacter calcoaceticus subsp. anitratus; assay: Compound tested for the antimicrobial activity against Acinetobacter anitratus; format: functional; procedure, shortened: as §1
Staphylococcus aureus [34] = assay: Compound tested for the activity against Staphylococcus aureus strain 8; format: functional; procedure, shortened: as §2
Staphylococcus aureus [35] = assay: Compound tested for the activity against strain of Staphylococcus aureus ATCC 28953; format: functional; procedure, shortened: as §2

| SMILES | MIC (Staphylococcus aureus [2]) [µg/mL] | Hemolysis [3] [%] | MIC (Pseudomonas aeruginosa [4]) [µg/mL] | MIC (Pseudomonas aeruginosa [5]) [µg/mL] | MIC (Staphylococcus aureus [6]) [µg/mL] | MIC (Staphylococcus aureus [7]) [µg/mL] | MIC (Pseudomonas aeruginosa [8]) [µg/mL] | MIC (Pseudomonas aeruginosa [9]) [µg/mL] | MIC (Staphylococcus aureus [10]) [µg/mL] | MIC (Escherichia coli) [µg/mL] | Hemolysis [12] [%] | MIC (Pseudomonas aeruginosa [13]) [µg/mL] | Hemolysis [14] [%] | Hemolysis [15] [%] | MIC (Pseudomonas aeruginosa [16]) [µg/mL] | MIC (Staphylococcus aureus [17]) [µg/mL] | MIC (Staphylococcus aureus [18]) [µg/mL] | MIC (Pseudomonas aeruginosa [19]) [µg/mL] | MIC (Pseudomonas aeruginosa [20]) [µg/mL] | MIC (Pseudomonas aeruginosa [21]) [µg/mL] | further results |
| --- | --- | --- | --- | --- | --- | --- | --- | --- | --- | --- | --- | --- | --- | --- | --- | --- | --- | --- | --- | --- | --- |
| CC(C)C[C@H](NC(=O)[C@H](C)NC(=O)[C@H](CCCCN)NC(=O)[C@H](C)NC(=O)[C@H](CC(C)C)NC(=O)[C@H](CCCCN)NC(=O)[C@H](C)NC(=O)[C@H](CC(C)C)NC(=O)[C@H](CCCCN)NC(=O)[C@H](C)NC(=O)[C@H](CC(C)C)NC(=O)[C@H](CCCCN)NC(=O)[C@H](CCCCN)NC(=O)[C@H](C)NC(=O)[C@H](CC(C)C)NC(=O)[C@@H](N)CCCCN)C(=O)O (H-KLAKKLAKLAKLAKAL-OH) | > 100 | 1 | 50 (≈ 29.3 µM) | 3.12 (≈ 1.83 µM) | > 100 | > 100 | 6.25 (≈ 3.66 µM) | 6.25 (≈ 3.66 µM) | > 100 | 6.25 (≈ 3.66 µM) | 1 | 6.25 (≈ 3.66 µM) | 2 | 1 | > 100 | > 100 | > 100 | > 100 | 6.25 (≈ 3.66 µM) | > 100 | MIC (Enterobacter cloacae [1]): 12.5 µg/mL (≈ 7.32 µM); MIC (Enterobacter cloacae [11]): 3.12 µg/mL (≈ 1.83 µM); MIC (Shigella flexneri): 25 µg/mL (≈ 14.6 µM); MIC (Proteus mirabilis): > 100 µg/mL; MIC (Pseudomonas aeruginosa [22]): 3.12 µg/mL (≈ 1.83 µM); MIC (Pseudomonas aeruginosa [23]): 3.12 µg/mL (≈ 1.83 µM); MIC [24]: 25 µg/mL (≈ 14.6 µM); MIC (Staphylococcus aureus [25]): 12.5 µg/mL (≈ 7.32 µM); MIC (Klebsiella pneumoniae): 12.5 µg/mL (≈ 7.32 µM); MIC (Staphylococcus aureus [26]): > 100 µg/mL; MIC (Staphylococcus aureus [27]): > 100 µg/mL; MIC (Pseudomonas aeruginosa [28]): 6.25 µg/mL (≈ 3.66 µM); MIC (Pseudomonas aeruginosa [29]): 3.12 µg/mL (≈ 1.83 µM); MIC (Staphylococcus aureus [30]): > 100 µg/mL; MIC (Staphylococcus aureus [31]): > 100 µg/mL; MIC (Staphylococcus aureus [32]): > 100 µg/mL; MIC [33]: 3.12 µg/mL (≈ 1.83 µM); MIC (Staphylococcus aureus [34]): > 100 µg/mL |
| CC(C)C[C@H](NC(=O)[C@H](Cc1c[nH]c2ccccc12)NC(=O)[C@H](CCCCN)NC(=O)[C@H](CCCCN)NC(=O)[C@@H](N)Cc1c[nH]c2ccccc12)C(=O)N[C@@H](Cc1c[nH]c2ccccc12)C(=O)N[C@@H](C)C(=O)N[C@@H](CCCCN)C(=O)N[C@@H](Cc1c[nH]c2ccccc12)C(=O)O (H-WKKWLWAKW-OH) | 50 (≈ 37.5 µM) | 1 | 50 (≈ 37.5 µM) | 50 (≈ 37.5 µM) | 50 (≈ 37.5 µM) | 50 (≈ 37.5 µM) | 50 (≈ 37.5 µM) | 12.5 (≈ 9.39 µM) | 25 (≈ 18.8 µM) | 50 (≈ 37.5 µM) | 4 | 50 (≈ 37.5 µM) | 5 | 1 | > 100 | 25 (≈ 18.8 µM) | 50 (≈ 37.5 µM) | > 100 | 50 (≈ 37.5 µM) | > 100 | MIC (Pseudomonas aeruginosa [22]): 50 µg/mL (≈ 37.5 µM); MIC (Pseudomonas aeruginosa [23]): 12.5 µg/mL (≈ 9.39 µM); MIC (Staphylococcus aureus [35]): > 100 µg/mL; MIC (Staphylococcus aureus [25]): 25 µg/mL (≈ 18.8 µM); MIC (Staphylococcus aureus [27]): 50 µg/mL (≈ 37.5 µM); MIC (Pseudomonas aeruginosa [28]): 50 µg/mL (≈ 37.5 µM); MIC (Pseudomonas aeruginosa [29]): 50 µg/mL (≈ 37.5 µM); MIC (Staphylococcus aureus [30]): > 100 µg/mL; MIC (Staphylococcus aureus [31]): 50 µg/mL (≈ 37.5 µM); MIC (Staphylococcus aureus [32]): 50 µg/mL (≈ 37.5 µM); MIC (Staphylococcus aureus [34]): 50 µg/mL (≈ 37.5 µM) |

Reference: ChEMBL document CHEMBL1126653, “Structure-function studies of amphiphilic antibacterial peptides” (1993)
